# High-throughput results (PubChem)
# TRPN1 ag: agonists of zebrafish TRPN1 channel; HEK293 zebrafish TRPN1-YFP, Fluo-8 calcium fluorescence; 100% = response to 87 µM carbachol; AID 1424; activation, % at 3 µM; hit rate 0.18% among 220,000;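 active = activation above its plate's cutoff, the mean activation of test wells on that plate plus 3 SD, cut at about 19% in these data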;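 note: 0% = DMSO alone and 100% = 87 µM carbachol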
#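 Material – zebrafish TRPN1-YFP in HEK293 cells · Doses – 3 µM single point · Schedule – dye 1 h 37 °C plus 30 min RT · Signal – Fluo-8 calcium fluorescence, excitation 470-495 nm, emission 515-575 nm · Read-out – % activation versus carbachol response · Control set – carbachol high, DMSO low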
# OXTR agonist: human OXTR agonism. P30559. CHO-OTR cells, Fluo-8 calcium fluorescence; normalized: DMSO 0%, oxytocin 100%. activation, % at 3 µM. hit rate 0.32% among 320,000. AID 2435;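 active = activation above the mean of all tested compounds plus 3 SD, cutoff set per screening run, cut at about 20% in these data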;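 note: peak over basal fluorescence ratio from a 100 s FLIPR kinetic read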
# Target sequence (P30559 whole entry, looked up): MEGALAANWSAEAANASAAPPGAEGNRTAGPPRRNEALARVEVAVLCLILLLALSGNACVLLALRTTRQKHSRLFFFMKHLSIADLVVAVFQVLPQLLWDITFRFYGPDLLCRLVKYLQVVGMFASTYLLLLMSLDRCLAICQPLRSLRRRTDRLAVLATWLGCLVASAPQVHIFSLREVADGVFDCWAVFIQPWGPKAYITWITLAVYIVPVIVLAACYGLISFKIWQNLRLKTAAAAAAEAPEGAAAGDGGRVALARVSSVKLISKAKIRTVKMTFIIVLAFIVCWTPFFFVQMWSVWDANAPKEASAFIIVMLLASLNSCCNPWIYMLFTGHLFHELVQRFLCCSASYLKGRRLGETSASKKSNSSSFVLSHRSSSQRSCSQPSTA
# V1aR counter: V1a receptor agonism, counter-screen for OXTR agonists. CHO-V1R cells, Fluo-8 calcium fluorescence, agonist mode; 0% DMSO, 100% 3 nM vasopressin. AID 2797. hit rate 0.25% among 320,000. activation, % at 3 µM. P37288;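 active = activation above the mean activation of all tested compounds plus 3 SD, per screening run, cut at about 20% in these data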;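 note: signal is peak over basal fluorescence ratio across a 100 second FLIPR read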
# OXTR potentiator: human OXTR potentiation. P30559. CHO-OTR cells, Fluo-8 calcium fluorescence, potentiator mode; 0% = oxytocin EC15, 100% = EC100. activation, % at 3 µM. hit rate 0.061% among 320,000. AID 2445;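 active = activation above that plate's cutoff, the mean activation of tested compounds plus 3 SD, cut at about 6.6% in these data, passing the limit was not always enough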;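 note: 100% uses oxytocin at 75 nM as the full agonist control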
#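 System: human OTR in CHO cells; Also added: sub-maximal oxytocin, roughly EC15; Timing: compound 6 min at room temperature before oxytocin, 100 s read; Technique: Fluo-8 intracellular calcium fluorescence, ex 470-495, em 515-575 nm; Controls: oxytocin EC15 low and EC100 high; Replication: singlicate.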
# TRPML3 agonist: activates the human TRPML3 channel; Q8TDD5; HEK293 TRPML3-YFP, Fluo-8 calcium fluorescence; 100% = the carbachol control signal; activation, % at 3 µM; hit rate 0.29% among 220,000;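 active = activation above its plate's cutoff, the mean activation of the plate's test wells plus 3 SD, cut at about 12% in these data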;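 note: 0% = DMSO only wells and 100% = carbachol wells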
#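 Test system – HEK293 line with stable expression of human TRPML3-YFP channel · Control set – carbachol 87 µM final as high control (100%), DMSO as low control (0%) · Signal – Fluo-8 calcium dye fluorescence, ex 470-495, em 515-575 nm · Incubation – 1-h 37 °C dye load, 5-s basal, 120-s post-compound reads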
# Numbers without * were called inactive; / = not tested or not shown. A selection: hits, their analogues and other compounds. The true share with any hit is near 0.55%.
SMILES,TRPN1 ag,OXTR agonist,V1aR counter,OXTR potentiator,TRPML3 agonist
O=C1NC[C@@H](Cc2cccc3ccccc23)N(CC2CCCCC2)C1=O,/,-2,-1,-2,/
Cc1ccc(OCC(=O)OC(C)CN2CCCCC2)cc1 (configuration not stated),/,1,1,5,/
CN1CCN(c2ccc(C(F)(F)F)cc2NC(=O)Nc2ccccc2)CC1,/,34*,33*,-24,/
CCOc1cc(/C=C2/SC(=S)N(Cc3ccccc3)C2=O)ccc1O,/,26*,37*,-16,/
COc1cc([N+](=O)[O-])ccc1NC(=O)CSc1nccn1C,0,0,-1,-4,0
O=C(Cn1nnc(-c2ccccc2NC(=O)c2ccccc2F)n1)NC1CCCC1,1,47*,49*,1,0
CC(C)NS(=O)(=O)c1ccc(NC(=O)C(C)Oc2ccc(C(=O)c3ccccc3)cc2)cc1 (configuration not stated),50*,54*,66*,-18,21*
CCN1CCc2c(sc(NC(=O)Nc3ccc(Cl)c(Cl)c3)c2C(N)=O)C1,195*,219*,173*,-12,84*
Cc1onc(-c2ccccc2)c1C(=O)NC(=S)NNC(=O)c1ccco1,7,18,20,-12,11
CCCCNC(=O)c1sc(=S)n2c1[nH]c(=O)c1ccc(C(=O)NCCc3ccc(OC)c(OC)c3)cc12,/,-1,1,-7,/
COc1ccccc1Oc1ccc2c(c1)C(=O)N(CC(=O)O)C2=O,/,1,0,-2,/
O=C(Nc1ccc(Cl)cc1)c1ccc(S(=O)(=O)N2CCOCC2)cc1,/,7,8,-12,/
CCCC[C@@H]1CCCO[C@@](C(=O)NCc2ccccn2)(C(F)(F)F)C1,/,-3,-1,-3,/
COc1ccc(Cl)cc1S(=O)(=O)NCc1ccncc1,/,2,4,-4,/
C/C(=N\Nc1ccc(C(=O)O)cc1)c1ccc(Cl)s1,/,24*,34*,-16,/
COc1ccc(C)cc1NC(=O)c1ccccc1NS(=O)(=O)c1ccc(Cl)s1,22*,13,8,-16,14*
CN(C)c1ccc(/C=C(/C#N)C(=O)NCc2ccccc2)o1,20*,20*,23*,-11,20*
O=C(Cc1cccs1)N(Cc1cccs1)C1(C(=O)NC2CCCC2)CCCCC1,-1,24*,28*,-19,-2
O=C1c2ccccc2S(=O)(=O)c2cc(C(=O)N(c3ccccn3)c3ccccn3)ccc21,35*,88*,89*,-11,76*
CC1Sc2ccc(S(=O)(=O)N(C)Cc3ccccc3)cc2NC1=O (configuration not stated),/,3,7,-13,/
Fc1ccc(-c2cc(C(F)(F)F)n3ncnc3n2)cc1,0,0,0,-1,1
CCOc1ccccc1OCC(=O)Nc1ccc(OC)c(S(=O)(=O)N2CCCCC2)c1,/,0,1,-8,/
NC(=O)c1c(NC(=O)c2ccncc2)sc2c1CCCC2,1,-1,0,-6,0
CCc1nnc(NC(=O)C2CCCN2C(=O)Nc2ccc(C)cc2)s1 (configuration not stated),/,0,0,-6,/
FC(F)C(F)(F)c1cc(-c2ccc(Cl)cc2)n[nH]1,7,21*,22*,-19,3
SMILES,TRPN1 ag,OXTR agonist,V1aR counter,OXTR potentiator,TRPML3 agonist
Cc1cc(/C=C2/C(=N)N3C(=NC2=O)SN=C3S(C)(=O)=O)c(C)n1-c1ccc(F)cc1,1,2,2,-13,0
COC(=O)C1=NN(C(=O)c2cccc(Br)c2)C(O)(c2ccc(Cl)cc2)C1 (configuration not stated),21*,9,10,-14,3
O=C(NCc1ccc(F)cc1)c1cc2c(cc1Cl)N1CCCCCC1=NS2(=O)=O,/,2,0,-1,/
CC(C)n1cc(CN2CCCC(C(=O)Nc3cccc(-c4cc5ccccc5[nH]4)c3)C2)cn1 (configuration not stated),/,24*,26*,-14,/
C=CCOc1ccc(CN(C)c2ccc(S(=O)(=O)N3CCN(C)CC3)cc2[N+](=O)[O-])cc1,/,12,12,-11,/
COc1ccc(CC(=O)NC(=S)Nc2ccc(S(N)(=O)=O)cc2)cc1,9,25*,24*,-13,7
O=C1c2cccc3c(N4CCCCC4)ccc(c23)C(=O)N1c1ccccc1O,36*,43*,41*,-36,18*
CCCS(=O)(=O)c1nc(S(=O)(=O)c2ccc(C)cc2)c(N2CCC(C(N)=O)CC2)s1,/,1,-1,2,/
C=C1C(=O)C=C2CN(C(=O)c3ccccc3)[C@@](Cc3ccc(F)cc3)(C(=O)OC)[C@@H]12,37*,69*,81*,-17,5
Cc1ccc(NC(=O)c2ccc3nccnc3c2)c(C)c1,/,0,0,-4,/
CCc1cc(CNC(=O)C2CCC(=O)N(Cc3cccc(F)c3)C2)on1 (configuration not stated),/,-1,3,-5,/
O=C(COC(=O)CNC(=O)c1ccc(Cl)cc1Cl)Nc1cccc(S(=O)(=O)N2CCCC2)c1,/,6,6,-21,/
CN1CCN(C(CNC(=O)C(=O)Nc2ccc3c(c2)OCCO3)c2ccc(F)cc2)CC1 (configuration not stated),/,3,1,-1,/
c1cc2c3c(cccc3c1)NC1(CCCCCC1)N2,-2,0,1,-8,1
Cc1ccc(S(=O)(=O)NCC(=O)OCC(=O)N2CC(C)OC(C)C2)cc1 (configuration not stated),/,1,-1,3,/
CCOc1ccc(NS(=O)(=O)c2ccc(C(=O)N3CCCCC3)cc2)cc1,/,24*,28*,-16,/
COc1cc(OC)c(-c2c3cc(O)c(=O)cc-3oc3cc(O)c(O)cc23)cc1OC,291*,390*,389*,-12,206*
